Usually Ki stands for the equilibrium dissociation constant of an inhibitor or competing ligand from its target. Usually Papp B→A stands for the apparent permeability from the basolateral to the apical side of a cell layer. The Papp A→B is how fast a substance crosses the layer from the apical side. The term IC50 denotes the concentration that inhibits the measured activity by half. What is called Papp is the rate of passage across a membrane or cell layer, normalised by area and donor concentration.

The structures appear in SMILES notation. Activity calls are given as the source filed them. No cut-off for these calls is given here.

From ChEMBL document CHEMBL4007511, “Synthesis and Biological Evaluation of Bile Acid Analogues Inhibitory to Clostridium difficile Spore Germination” (J Med Chem, 2017) come the findings set out here.

The target of data set [1] is Clostridioides difficile. The data set is described as follows: Inhibition of TCA-induced spore germination in Clostridium difficile NAP1 at 0.2 mM using varying levels of TCA measured after 20 mins under anaerobic condition. The data set is classed as functional.
The test system of data set [2] is Clostridioides difficile. The data set is described as follows: Antibacterial activity against Clostridium difficile NAP1 assessed as concentration required for complete inhibition of TCA-induced spore germination measured after 20 mins under anaerobic condition. In kind it is functional. Conditions: NAP1, 20 min, read-out: MEC. An outline of the steps: (§1)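 Spores (~0.5 McFarland, heat-treated 65 °C for 30 min) inoculated anaerobically into pre-reduced (2–3 h) BHIS (0.5% yeast extract, 0.1% L-cysteine) containing 2000 μM taurocholate plus analogue at varying concentrations; OD600 read each minute for 20 min, normalized to t0. Complete inhibition = relative OD600 ≥0.95 at 20 min; triplicate wells, solvent (DMSO or DMSO/ethanol) controls.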

Data set [3] deals with Clostridioides difficile. The data set is described as follows: Competitive inhibition of taurocholate-induced spore germination in Clostridium difficile UK1 at 0.2 mM by Michaelis-Menten kinetic analysis. The data set is classed as functional.
For data set [4], the system named is Clostridioides difficile. The experiment in a line: Inhibition of TCA-induced spore germination in Clostridium difficile NAP1 assessed as spore germination at 10 uM measured after 20 mins under anaerobic condition by phase-contrast microscopic analysis relative to control. In kind it is functional. Details: scale not given: the % may be the effect or the level left. In a few lines: (§2)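 Heat-treated spores exposed to BHIS with 2000 μM taurocholate plus analogue or DMSO control; t0 samples put on ice at once, t20 samples held 20 min at room temperature then iced; phase-bright spores and phase-dark germinated cells counted by hemocytometer under phase-contrast. % germination of total cells; relative value = (t20−t0) test/(t20−t0) control; triplicate, mean ± SD.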

Data set [5] relates to Clostridioides difficile. The data set is described as follows: Induction of spore germination in Clostridium difficile NAP1 at 1500 to 2000 uM measured after 20 mins under anaerobic condition.
Data set [6] in a line: in vitro. Conditions: human, Caco-2.
Data set [7] is described as follows: in vitro. Conditions: human, Caco-2. This is another data set of the same source.
Data set [8] relates to Clostridioides difficile. The data set is described as follows: Inhibition of taurocholate/glycine-induced spore germination in Clostridium difficile 630 preincubated for 15 mins followed by taurocholate/glycine addition measured every minute for 90 mins. In kind it is functional.
Data set [9] concerns Clostridioides difficile. The experiment in a line: Inhibition of TCA-induced spore germination in Clostridium difficile NAP1 assessed as compound concentration required for complete inhibition by spectrophotometric method. Conditions: read-out: MEC. In kind it is functional. In a few lines:
as §1

For data set [10] the following is noted: human, caco-2, 10 µM.
The test system of data set [11] is Clostridioides difficile. The experiment in a line: Inhibition of TCA-induced spore germination in Clostridium difficile NAP1 at 50 uM measured after 20 mins under anaerobic condition by phase-contrast microscopic analysis. The data set is classed as functional. In a few lines:
as §2

For data set [12] the following is noted: human, caco-2, 10 µM. The source holds these as a separate data set.

As to `COC(=O)CC[C@@H](C)[C@H]1CC[C@H]2[C@@H]3[C@H](O)C[C@@H]4C[C@H](O)CC[C@]4(C)[C@H]3CC[C@]12C`, the results for the Ki at Clostridioides difficile [1] and at Clostridioides difficile [3] were 118 µM and 44 µM, respectively. In addition, in the data set on Clostridioides difficile [2], the minimal effective concentration worked out at 500 µM. Besides, the Activity in the data set on Clostridioides difficile [4] was 73%. For the compound `C[C@H](CCC(=O)N1CCCC1)[C@H]1CC[C@H]2[C@@H]3[C@@H](O)C[C@@H]4C[C@H](O)CC[C@]4(C)[C@H]3CC[C@]12C`, the minimal effective concentration with Clostridioides difficile [2] amounted to 100 µM. On the same count and under the same terms, the same measure for `C[C@H](CCC(C)(C)O)[C@H]1CC[C@H]2[C@H]3[C@H](CC[C@]12C)[C@@]1(C)CC[C@@H](O)C[C@H]1C[C@@]3(C)O`: greater than 1000 µM. With `CO[C@@H]1CC[C@@]2(C)[C@@H](C1)C[C@H](O)[C@@H]1[C@@H]2CC[C@]2(C)[C@@H]([C@H](C)CCC(=O)O)CC[C@@H]12`, the minimal effective concentration in the data set with Clostridioides difficile [2] was greater than 500 µM. For the same compound, the Activity entry in the data set on Clostridioides difficile [5] was “Toxic”.

Turning to `COC(=O)CC[C@@H](C)[C@H]1CC[C@H]2[C@@H]3[C@@H](O)C[C@@H]4C[C@H](OC)CC[C@]4(C)[C@H]3CC[C@]12C`, the minimal effective concentration in the data set on Clostridioides difficile [2] was 500 µM. Consider `CO[C@@H]1CC[C@@]2(C)[C@@H](C1)C[C@H](OC)[C@@H]1[C@@H]2CC[C@]2(C)[C@@H]([C@H](C)CCC(=O)O)CC[C@@H]12`, for which the minimal effective concentration with Clostridioides difficile [2] was greater than 1000 µM. Also, the Activity in the data set on Clostridioides difficile [4] was 75%. Regarding `CO[C@@H]1CC[C@@]2(C)[C@@H](C1)C[C@@H](OS(=O)(=O)[O-])[C@@H]1[C@@H]2CC[C@]2(C)[C@@H]([C@H](C)CCC(=O)c3nnn[n-]3)CC[C@@H]12.[Na+].[Na+]`, in the data set “in vitro [6]”, the Papp B→A at 10 µM was found to be 0.4 ×10⁻⁶ cm/s. For the same compound, the minimal effective concentration in the data set with Clostridioides difficile [2] turned out to be 25 µM. For the same compound, the Papp A→B at 10 µM in “in vitro [7]” was determined as 0.4 ×10⁻⁶ cm/s. Further, in the data set with Clostridioides difficile [4], the Activity is listed as 51%.

On to `CO[C@@H]1CC[C@@]2(C)[C@@H](C1)C[C@@H](OC)[C@@H]1[C@@H]2CC[C@]2(C)[C@@H]([C@H](C)CCC(=O)N3CCCC3)CC[C@@H]12`, for which the minimal effective concentration with Clostridioides difficile [2] stood at 500 µM. `COC(=O)CC[C@@H](C)[C@H]1CC[C@H]2[C@@H]3[C@@H](O)C[C@@H]4C[C@H](O)CC[C@]4(C)[C@H]3CC[C@]12C`: in the data set on Clostridioides difficile [2], the minimal effective concentration was 50 µM.

With `C[C@H](CCC(=O)Nc1cccc(S(=O)(=O)O)c1)[C@H]1CC[C@H]2[C@@H]3[C@H](O)C[C@@H]4C[C@H](O)CC[C@]4(C)[C@H]3C[C@H](O)[C@]12C`, the minimal effective concentration in the data set on Clostridioides difficile [2] was greater than 1000 µM. Moreover, 58 µM corresponded to half-maximal inhibition with Clostridioides difficile [8] (IC50). For the same compound, in the data set with Clostridioides difficile [4], the Activity was found to be 78%. As to `CCCCNC(=O)CC[C@@H](C)[C@H]1CC[C@H]2[C@@H]3[C@H](O)C[C@@H]4C[C@H](O)CC[C@]4(C)[C@H]3CC[C@]12C`, in the data set with Clostridioides difficile [2], the minimal effective concentration was found to be 500 µM.

Take `COC(=O)CC[C@@H](C)[C@H]1CC[C@H]2[C@@H]3[C@@H](OC)C[C@@H]4C[C@H](O)CC[C@]4(C)[C@H]3CC[C@]12C`: in the data set with Clostridioides difficile [2], the minimal effective concentration was determined as 500 µM. Still for that read-out and setting: for `COC(=O)CC[C@@H](C)[C@H]1CC[C@H]2[C@@H]3[C@H](OC)C[C@@H]4C[C@H](OC)CC[C@]4(C)[C@H]3CC[C@]12C` the value was 500 µM. `C[C@H](CCC(=O)O)[C@H]1CC[C@H]2[C@@H]3[C@@H](O)C[C@@H]4C[C@H](O)CC[C@]4(C)[C@H]3CC[C@]12C` [URSODIOL]: in the data set with Clostridioides difficile [9], the minimal effective concentration was determined as 500 µM.

`CO[C@@H]1CC[C@@]2(C)[C@@H](C1)C[C@H](OC)[C@@H]1[C@@H]2CC[C@]2(C)[C@@H]([C@H](C)CCC(=O)N3CCCC3)CC[C@@H]12`: the minimal effective concentration in the data set on Clostridioides difficile [2] was 1000 µM. On to `COC(=O)CC[C@@H](C)[C@H]1CC[C@H]2[C@@H]3C[C@H](O)[C@@H]4C[C@H](O)CC[C@]4(C)[C@H]3CC[C@]12C`, for which the minimal effective concentration in the data set on Clostridioides difficile [2] worked out at 500 µM.

In the case of `C[C@H](CCC(=O)O)[C@H]1CC[C@H]2[C@@H]3[C@H](O)C[C@@H]4C[C@H](O)CC[C@]4(C)[C@H]3CC[C@]12C` [CHENODIOL], in the data set with Clostridioides difficile [2], the minimal effective concentration is 500 µM. With `CCCCNC(=O)CC[C@@H](C)[C@H]1CC[C@H]2[C@@H]3[C@@H](O)C[C@@H]4C[C@H](O)CC[C@]4(C)[C@H]3CC[C@]12C`, in the data set on Clostridioides difficile [2], the minimal effective concentration amounted to 500 µM. `CO[C@H]1C[C@@H]2C[C@H](O)CC[C@]2(C)[C@H]2CC[C@]3(C)[C@@H]([C@H](C)CCC(=O)O)CC[C@H]3[C@H]12`: in the data set on Clostridioides difficile [2], the minimal effective concentration was greater than 500 µM. In the data set on Clostridioides difficile [5], the Activity entry is “Toxic”.

In the case of `C[C@H](CCC(=O)O)[C@H]1CC[C@H]2[C@@H]3[C@@H](OS(=O)(=O)O)C[C@@H]4C[C@H](O)CC[C@]4(C)[C@H]3CC[C@]12C`, in the data set with Clostridioides difficile [2], the minimal effective concentration was 3000 µM. As for `C[C@H](CCC(=O)NC(C)(C)CO)[C@H]1CC[C@H]2[C@@H]3[C@H](O)C[C@@H]4C[C@H](O)CC[C@]4(C)[C@H]3CC[C@]12C`, in the data set on Clostridioides difficile [2], the minimal effective concentration came out at 500 µM.

As for `CO[C@@H]1CC[C@@]2(C)[C@@H](C1)C[C@@H](O)[C@@H]1[C@@H]2CC[C@]2(C)[C@@H]([C@H](C)CCC(=O)O)CC[C@@H]12`, the minimal effective concentration in the data set on Clostridioides difficile [2] is greater than 100 µM. Further, the Activity result with Clostridioides difficile [5] is “Toxic”. Consider `COC(=O)CC[C@@H](C)[C@H]1CC[C@H]2[C@H]3[C@H](CC[C@]12C)[C@@]1(C)CC[C@@H](O)C[C@H]1C[C@@]3(C)O`, for which, in the data set with Clostridioides difficile [2], the minimal effective concentration turned out to be 50 µM. At Clostridioides difficile [1], `CO[C@@H]1CC[C@@]2(C)[C@@H](C1)C[C@H](OS(=O)(=O)[O-])[C@@H]1[C@@H]2CC[C@]2(C)[C@@H]([C@H](C)CCC(=O)N3CCCC3)CC[C@@H]12.[Na+]` showed a Ki of 20 µM. In addition, the Papp in data set [10] was determined as 0.1 ×10⁻⁶ cm/s; in [12], 2.1 ×10⁻⁶ cm/s. In addition, the minimal effective concentration with Clostridioides difficile [2] came to 50 µM. Moreover, the inhibition result in the data set with Clostridioides difficile [11] was “Active”. In addition, the Activity with Clostridioides difficile [4] amounted to 9%. For `COC(=O)CC[C@@H](C)[C@H]1CC[C@H]2[C@@H]3[C@@H](OC)C[C@@H]4C[C@H](OC)CC[C@]4(C)[C@H]3CC[C@]12C`, the minimal effective concentration with Clostridioides difficile [2] amounted to 500 µM. Turning to `COC(=O)CC[C@@H](C)[C@H]1CC[C@H]2[C@@H]3[C@H](OC)C[C@@H]4C[C@H](O)CC[C@]4(C)[C@H]3CC[C@]12C`, the minimal effective concentration in the data set with Clostridioides difficile [2] came to 500 µM. In the case of `C[C@H](CCC(=O)O)[C@H]1CC[C@H]2[C@@H]3C[C@H](O)[C@@H]4C[C@H](O)CC[C@]4(C)[C@H]3CC[C@]12C` [HYODEOXYCHOLIC_ACID], the minimal effective concentration with Clostridioides difficile [2] stood at 500 µM. Besides, in the data set on Clostridioides difficile [5], the Activity result is on record as “Toxic”.

Take `CC(=O)O[C@@H]1CC[C@@]2(C)[C@@H](C1)C[C@H](OC(C)=O)[C@@H]1[C@@H]2CC[C@]2(C)[C@@H]([C@H](C)CCC(N)=O)CC[C@@H]12`: in the data set on Clostridioides difficile [2], the minimal effective concentration was determined as 50 µM. In addition, the Activity result in the data set with Clostridioides difficile [5] is listed as “Toxic”. With `COC(=O)CC[C@@H](C)[C@H]1CC[C@H]2[C@@H]3[C@H](O)C[C@@H]4C[C@H](OC)CC[C@]4(C)[C@H]3CC[C@]12C`, the minimal effective concentration with Clostridioides difficile [2] turned out to be 500 µM. On to `C[C@H](CCC(=O)N1CCCC1)[C@H]1CC[C@H]2[C@@H]3[C@H](O)C[C@@H]4C[C@H](O)CC[C@]4(C)[C@H]3CC[C@]12C`, for which the minimal effective concentration in the data set on Clostridioides difficile [2] amounted to 50 µM. As for `CC(=O)O[C@@H]1CC[C@@]2(C)[C@@H](C1)C[C@@H](OC(C)=O)[C@@H]1[C@@H]2CC[C@]2(C)[C@@H]([C@H](C)CCC(N)=O)CC[C@@H]12`, the minimal effective concentration in the data set with Clostridioides difficile [2] amounted to 50 µM.
